# Results pooled from the literature.
# Compare with care: the assays were run in different laboratories.
# Target: Mitogen-activated protein kinase kinase kinase 9 (MAP3K9, Homo sapiens, UniProt P80192)
SMILES,effect on,action,method,concentration,endpoint,result
Nc1ncc(-c2nc(N3CCOCC3)nc(N3CCOCC3)n2)c(C(F)F)n1,binding,,competition with immobilised ligand,10 µM,remaining binding,42%
N#CC1(c2ccccn2)CCN(Cc2cc(C(=O)O)c(=O)n3ccccc23)CC1,cell-free assay,,competition with immobilised ligand,1 µM,remaining binding,92%
Cn1cc(-c2cc(F)cc(N3CCn4c(cc5c4CCCC5)C3=O)c2CO)cc(Nc2ccc(N3CCN(C4COC4)CC3)cn2)c1=O,enzyme activity,inhibitor,,0.1 µM,inhibition,4%
Cc1nn(C)cc1-c1nc2c(N3CCN(Cc4ccc(Cl)cc4)CC3)c(Cl)cnc2[nH]1,binding,,competition with immobilised ligand,1 µM,remaining binding,15%
CC(C)(C)c1cc(C=C(C#N)C#N)cc(Br)c1O,enzyme activity,inhibitor,,0.5 µM,remaining activity,90.2%
C#Cc1n[nH]c2c(-c3cn([C@@H](C)c4ccccc4)c(=O)[nH]c3=O)cc(F)cc12,enzyme activity,inhibitor,,0.1 µM,inhibition,11%
COc1cc(Nc2ncc(F)c(Nc3ccc4c(n3)NC(=O)C(C)(C)O4)n2)cc(OC)c1OC,binding,,competition with immobilised ligand,10 µM,inhibition,99%
Cn1cncc1[C@](O)(COc1ccc(C#N)cc1-c1ccc(OC(F)(F)F)cc1)c1ccc(C#N)cc1,cell-free assay,,competition with immobilised ligand,1 µM,remaining binding,81%
O=c1[nH]c2ccccc2n1C1CCN(Cc2ccc(-c3[nH]c4cc5ncnc5cc4nc3-c3ccccc3)cc2)CC1,cell-free assay,,,0.5 µM,remaining signal,93.9%
C#Cc1n[nH]c2c(-c3cn([C@@H](C)c4ccccn4)c(=O)[nH]c3=O)cc(F)cc12,enzyme activity,inhibitor,,0.1 µM,inhibition,8%
Cn1cc(-c2cccc(N3CCc4c(sc5c4CC(C)(C)C5)C3=O)c2CO)cc(Nc2ccncn2)c1=O,enzyme activity,inhibitor,,1 µM,inhibition,-3%
COc1ncccc1-c1cnn2ccc(N3CCN(C(=O)OC(C)C)CC3)nc12,binding,,competition with immobilised ligand,1 µM,remaining binding,100%
